Test results published in ChEMBL document CHEMBL3351507, “11H-Pyrido[3',2':4,5]pyrrolo[3,2-c]cinnoline and pyrido[3',2':4,5]pyrrolo[1,2-c][1,2,3]benzotriazine: two new ring systems with antitumor activity” (2014).
Activity calls are given as the source filed them. The rule behind the calls is not given here.

Assays:
[1] = test system: SN12C; assay: Cytotoxicity against human SN12C cells assessed as growth inhibition after 72 hrs by MTT assay; format: functional
In short: (§1)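 NCI 60-cell-line panel screen. Compounds were tested at 5 concentrations in 10-fold dilution (10^-4 to 10^-8 M) across the full panel. GI50 was taken as the molar concentration giving 50% inhibition of net cell growth.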

[2] = test system: SNB-75; assay: Cytotoxicity against human SNB75 cells assessed as growth inhibition after 72 hrs by MTT assay; format: functional; conditions: SNB-75, 72 h; in short: as §1
[3] = test system: Jurkat; assay: Induction of apoptosis in human Jurkat cells assessed as loss of plasma membrane asymmetry at 250 to 500 nM after 24 hrs by annexin V-FITC/propidium iodide staining-based flow cytofluorimetric analysis; format: functional, cell-based
In short: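 Jurkat cells were incubated with 250 or 500 nM compound for 6 h or 24 h. They were then double-stained with Annexin V-FITC and propidium iodide and analysed by flow cytometry (488 nm excitation; emission 525 and 585 nm). Mean ± SEM of 3 experiments.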

[4] = Cytotoxicity against human HCT116 cells assessed as growth inhibition after 72 hrs by MTT assay; format: functional; conditions: HCT-116, 72 h
[5] = test system: LoVo; assay: Anticlonogenic activity against human LoVo cells assessed as inhibition of colony formation of cells at 2.5 to 5 uM incubated for 24 hrs followed by compound washout measured after 1 to 2 weeks by crystal violet staining-based assay; format: functional, cell-based
[6] = test system: MOLT-4; assay: Cytotoxicity against human MOLT4 cells assessed as growth inhibition after 72 hrs by MTT assay; format: functional; conditions: MOLT-4, 72 h
[7] = test system: Jurkat; assay: Cell cycle arrest in human Jurkat cells assessed as accumulation at subG1 phase at 0.5 uM after 24 hrs by propidium iodide staining-based flow cytometry (reference value: 5.3%); format: functional
[8] = test system: NCI-H460; assay: Cytotoxicity against human NCI-H460 cells assessed as growth inhibition after 72 hrs by MTT assay; format: functional; conditions: NCI-H460, 72 h
[9] = Cytotoxicity against human Hs578T cells assessed as growth inhibition after 72 hrs by MTT assay; format: functional; conditions: Hs-578T
[10] = test system: SF-539; assay: Cytotoxicity against human SF539 cells assessed as growth inhibition after 72 hrs by MTT assay; format: functional; conditions: SF-539, 72 h; in short: as §1
[11] = test system: A549; assay: Cytotoxicity against human A549 cells assessed as growth inhibition after 72 hrs by MTT assay; format: functional; conditions: A549, 72 h
[12] = test system: M14; assay: Cytotoxicity against human M14 cells assessed as growth inhibition after 72 hrs by MTT assay; format: functional; conditions: M14, 72 h
[13] = test system: HOP-62; assay: Cytotoxicity against human HOP62 cells assessed as growth inhibition after 72 hrs by MTT assay; format: functional; conditions: HOP-62, 72 h
[14] = test system: Jurkat; assay: Cell cycle arrest in human Jurkat cells assessed as accumulation at G2/M phase at 0.5 uM after 24 hrs by propidium iodide staining-based flow cytometry (reference value: 21.9%); format: functional
[15] = test system: SF-268; assay: Cytotoxicity against human SF268 cells assessed as growth inhibition after 72 hrs by MTT assay; format: functional; conditions: SF-268, 72 h; in short: as §1
[16] = test system: Jurkat; assay: Induction of apoptosis in human Jurkat cells assessed as caspase-3 activation at 500 nM after 6 to 24 hrs by plate reader analysis; format: functional, cell-based
In short: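 Jurkat cells were treated with 500 nM compound for 6 h and 24 h, then lysed. Lysates were incubated with pNA-conjugated substrates: Ac-DEVD (caspase-3), Ac-IETD (caspase-8) and LEHD (caspase-9). pNA release was read at 405 nm and normalized to Bradford protein. Results are expressed as fold increase over untreated control.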

[17] = test system: MCF7; assay: Cytotoxicity against human MCF7 cells assessed as growth inhibition after 72 hrs by MTT assay; format: functional; conditions: MCF7, 72 h
[18] = test system: CCRF-CEM; assay: Cytotoxicity against human CCRF-CEM cells assessed as growth inhibition after 72 hrs by MTT assay; format: functional
[19] = test system: LoVo; assay: Anticlonogenic activity against human LoVo cells assessed as inhibition of colony formation of cells at 0.625 to 10 uM incubated for 24 hrs followed by compound washout measured after 1 to 2 weeks by crystal violet staining-based assay; format: functional, cell-based

Compound	GI50 [1] [nM]	GI50 [2] [nM]	Activity [3]	GI50 [4] [nM]	inhibition [5]	GI50 [6] [nM]	Activity [7] [%]	GI50 [8] [nM]	GI50 [9] [nM]	GI50 [10] [nM]	GI50 [11] [nM]	GI50 [12] [nM]	GI50 [13] [nM]	Activity [14] [%]	GI50 [15] [nM]	Activity [16]	GI50 [17] [nM]	GI50 [18] [nM]	inhibition [19]
COc1ccc2c(c1)nnc1c3cccnc3[nH]c21	1630	640	Active	210	Active	29	39.8	1930	3470	640	7900	1070	5470	38.2	730	Active	230	–	–
COc1cc2nnc3c4cccnc4[nH]c3c2cc1OC	2270	1480	–	130	–	18	–	2460	3700	1730	7900	1790	2260	–	540	–	340	–	–
O=Nc1c2cccnc2n2nnc3ccc(Cl)cc3c12	1460	1420	–	190	–	18	–	1330	1050	1890	2200	1190	1440	–	1210	–	570	23	–
COc1ccc2c(c1)nnn1c3ncccc3c(N=O)c21	1400	850	Active	60	–	9.4	39.1	1670	1170	470	10800	1570	7510	44.7	470	Active	130	–	Active
COc1cc2nnn3c4ncccc4c(N=O)c3c2cc1OC	1800	2250	Active	61	Active	< 10	21.7	2610	6800	1820	13300	1710	1900	54.3	490	Active	260	< 10	–
